From ChEMBL document CHEMBL1275598, “In vitro activity of ceftaroline against community-associated methicillin-resistant, vancomycin-intermediate, vancomycin-resistant, and daptomycin-nonsusceptible Staphylococcus aureus isolates” (2010)

Key:
Staphylococcus aureus [1] = test: Antimicrobial activity against vancomycin resistant Staphylococcus aureus VRS-4 expressing SCCmec type 4 element by microdilution method in presence of 50 mg/L calcium
Staphylococcus aureus [2] = test: Antimicrobial activity against vancomycin intermediate Staphylococcus aureus NRS-19 expressing SCCmec type 2 element by microdilution method in presence of 50 mg/L calcium; format: functional
Summary of the method: (§1)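 Daptomycin MIC by CLSI broth microdilution in cation-adjusted Mueller-Hinton broth, supplemented with calcium to a final 50 mg/liter. Read visually as the lowest concentration with no visible growth. ATCC 29213 and E. faecalis ATCC 29212 served as controls. CA-MRSA and DNSSA isolates came from patients at the study hospital; VISA isolates came from NARSA.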

Staphylococcus aureus [3] = test: Antimicrobial activity against daptomycin-nonsusceptible Staphylococcus aureus assessed as susceptible isolates by microdilution method in presence of 50 mg/L calcium; format: functional
Summary of the method: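 Broth microdilution MIC per CLSI in cation-adjusted Mueller-Hinton broth, with calcium added to a final 50 mg/liter for daptomycin testing. MIC is the lowest drug concentration with no visible growth, read by eye. Percent susceptible was assigned from CLSI breakpoints. S. aureus ATCC 29213 and E. faecalis ATCC 29212 served as control strains.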

Staphylococcus aureus [4] = test: Antimicrobial activity against vancomycin intermediate Staphylococcus aureus NRS-68 expressing SCCmec type 2 element by microdilution method in presence of 50 mg/L calcium; format: functional; summary of the method: as §1
Staphylococcus aureus [5] = test: Antimicrobial activity against vancomycin intermediate Staphylococcus aureus NRS-23 expressing SCCmec type 2 element by microdilution method in presence of 50 mg/L calcium; format: functional; summary of the method: as §1
Staphylococcus aureus [6] = test: Antimicrobial activity against vancomycin intermediate Staphylococcus aureus NRS-3 expressing SCCmec type 2 element by microdilution method in presence of 50 mg/L calcium; format: functional; summary of the method: as §1
Staphylococcus aureus [7] = test: Bactericidal activity against vancomycin-intermediate Staphylococcus aureus assessed as antibiotic concentration that reduced the number of viable cells by =>99.9% by colony count method in presence of 50 mg/L calcium; format: functional
Summary of the method: (§2)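 MBC per CLSI following microdilution in cation-adjusted Mueller-Hinton broth with calcium added to 50 mg/liter final. Defined as the concentration giving ≥99.9% reduction in viable cells, judged from colony counts of the growth control well against Pearson rejection-value tables.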

Staphylococcus aureus [8] = test: Antimicrobial activity against vancomycin intermediate Staphylococcus aureus NRS-73 expressing SCCmec type 4d element by microdilution method in presence of 50 mg/L calcium; format: functional; summary of the method: as §1
Staphylococcus aureus [9] = test: Antimicrobial activity against vancomycin resistant Staphylococcus aureus VRS-2 expressing SCCmec type 2 element by microdilution method in presence of 50 mg/L calcium
Staphylococcus aureus [10] = test: Antimicrobial activity against vancomycin intermediate Staphylococcus aureus NRS-4 expressing SCCmec type 2 element by microdilution method in presence of 50 mg/L calcium; format: functional; summary of the method: as §1
Staphylococcus aureus [11] = test: Antimicrobial activity against vancomycin-intermediate Staphylococcus aureus by microdilution method in presence of 50 mg/L calcium; format: functional
Summary of the method: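 Daptomycin MIC by CLSI broth microdilution in cation-adjusted Mueller-Hinton broth supplemented with calcium to a final 50 mg/liter. The endpoint is the lowest concentration with no visible growth, read visually. S. aureus ATCC 29213 and E. faecalis ATCC 29212 were used as control strains.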

Staphylococcus aureus [12] = test: Antimicrobial activity against vancomycin intermediate Staphylococcus aureus NRS-26 expressing SCCmec type 2 element by microdilution method in presence of 50 mg/L calcium; format: functional; summary of the method: as §1
Staphylococcus aureus [13] = test: Antimicrobial activity against vancomycin resistant Staphylococcus aureus VRS-6 expressing SCCmec type 2 element by microdilution method in presence of 50 mg/L calcium; format: functional
Summary of the method: (§3)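 Broth microdilution per CLSI in cation-adjusted Mueller-Hinton broth supplemented with calcium to 50 mg/liter final. Antibiotic powders were reconstituted per CLSI. The MIC was read visually as the lowest drug concentration with no visible growth. S. aureus ATCC 29213 and E. faecalis ATCC 29212 served as control strains.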

Staphylococcus aureus [14] = test: Antimicrobial activity against vancomycin intermediate Staphylococcus aureus NRS-24 expressing SCCmec type 2 element by microdilution method in presence of 50 mg/L calcium; format: functional; summary of the method: as §1
Staphylococcus aureus [15] = test: Antimicrobial activity against vancomycin resistant Staphylococcus aureus VRS-9 expressing SCCmec type 2 element by microdilution method in presence of 50 mg/L calcium
Staphylococcus aureus [16] = test: Antimicrobial activity against vancomycin intermediate Staphylococcus aureus NRS-74 expressing SCCmec type 2 element by microdilution method in presence of 50 mg/L calcium; format: functional; summary of the method: as §3
Staphylococcus aureus [17] = test: Antimicrobial activity against vancomycin resistant Staphylococcus aureus VRS-10 expressing SCCmec type 2 element by microdilution method in presence of 50 mg/L calcium
Staphylococcus aureus [18] = test: Antimicrobial activity against vancomycin-resistant Staphylococcus aureus assessed as susceptible isolates by microdilution method in presence of 50 mg/L calcium; format: functional; summary of the method: as §3
Staphylococcus aureus [19] = test: Antimicrobial activity against vancomycin intermediate Staphylococcus aureus NRS-17 expressing SCCmec type 2 element by microdilution method in presence of 50 mg/L calcium; format: functional; summary of the method: as §1
Staphylococcus aureus [20] = test: Antimicrobial activity against vancomycin intermediate Staphylococcus aureus NRS-126 expressing SCCmec type 2 element by microdilution method in presence of 50 mg/L calcium; format: functional; summary of the method: as §1
Staphylococcus aureus [21] = test: Antimicrobial activity against vancomycin intermediate Staphylococcus aureus NRS-404 expressing SCCmec type 2 element by microdilution method in presence of 50 mg/L calcium; format: functional; summary of the method: as §1
Staphylococcus aureus [22] = test: Bactericidal activity against daptomycin-nonsusceptible Staphylococcus aureus assessed as antibiotic concentration that reduced the number of viable cells by =>99.9% by colony count method in presence of 50 mg/L calcium; format: functional; summary of the method: as §2
Staphylococcus aureus [23] = test: Bactericidal activity against community-acquired methicillin-resistant Staphylococcus aureus assessed as antibiotic concentration that reduced the number of viable cells by =>99.9% by colony count method in presence of 50 mg/L calcium; format: functional; summary of the method: as §2
Staphylococcus aureus [24] = test: Antimicrobial activity against daptomycin-nonsusceptible Staphylococcus aureus by microdilution method in presence of 50 mg/L calcium; format: functional; summary of the method: as §1
Staphylococcus aureus [25] = test: Antimicrobial activity against vancomycin intermediate Staphylococcus aureus NRS-51 expressing SCCmec type 2 element by microdilution method in presence of 50 mg/L calcium; format: functional; summary of the method: as §1
Staphylococcus aureus [26] = test: Antimicrobial activity against vancomycin resistant Staphylococcus aureus VRS-8 expressing SCCmec element by microdilution method in presence of 50 mg/L calcium
Staphylococcus aureus [27] = test: Antimicrobial activity against community-acquired methicillin-resistant Staphylococcus aureus by microdilution method in presence of 50 mg/L calcium; format: functional; summary of the method: as §1
Staphylococcus aureus [28] = test: Antimicrobial activity against vancomycin resistant Staphylococcus aureus VRS-1 expressing SCCmec type 2 element by microdilution method in presence of 50 mg/L calcium; format: functional; summary of the method: as §3
Staphylococcus aureus [29] = test: Antimicrobial activity against vancomycin intermediate Staphylococcus aureus NRS-118 expressing SCCmec type 1 element by microdilution method in presence of 50 mg/L calcium; format: functional; summary of the method: as §1
Staphylococcus aureus [30] = test: Antimicrobial activity against vancomycin intermediate Staphylococcus aureus NRS-76 expressing SCCmec type 2 element by microdilution method in presence of 50 mg/L calcium; format: functional; summary of the method: as §3
Staphylococcus aureus [31] = test: Antimicrobial activity against vancomycin intermediate Staphylococcus aureus NRS-27 expressing SCCmec type 2 element by microdilution method in presence of 50 mg/L calcium; format: functional; summary of the method: as §1

SMILES: CCCCCCCCCC(=O)N[C@@H](Cc1c[nH]c2ccccc12)C(=O)N[C@H](CC(N)=O)C(=O)N[C@@H](CC(=O)O)C(=O)N[C@@H]1C(=O)NCC(=O)N[C@@H](CCCN)C(=O)N[C@@H](CC(=O)O)C(=O)N[C@H](C)C(=O)N[C@@H](CC(=O)O)C(=O)NCC(=O)N[C@H](CO)C(=O)N[C@@H]([C@H](C)CC(=O)O)C(=O)N[C@@H](CC(=O)c2ccccc2N)C(=O)O[C@@H]1C
- MIC (Staphylococcus aureus [1]): 0.5 µg/mL
- MIC (Staphylococcus aureus [2]): 2 µg/mL
- Activity (Staphylococcus aureus [3]): 0%
- MIC (Staphylococcus aureus [4]): 1 µg/mL
- MIC (Staphylococcus aureus [5]): 2 µg/mL
- MIC (Staphylococcus aureus [6]): 4 µg/mL
- MBC50 (Staphylococcus aureus [7]): 2 µg/mL
- MBC90 (Staphylococcus aureus [7]): 4 µg/mL
- MBC (Staphylococcus aureus [7]; Staphylococcus aureus): 0.5 µg/mL
- MIC (Staphylococcus aureus [8]): 2 µg/mL
- MIC (Staphylococcus aureus [9]): 0.5 µg/mL
- MIC (Staphylococcus aureus [10]): 1 µg/mL
- MIC50 (Staphylococcus aureus [11]): 2 µg/mL
- MIC90 (Staphylococcus aureus [11]): 4 µg/mL
- MIC (Staphylococcus aureus [12]): 4 µg/mL
- MIC (Staphylococcus aureus [13]): 1 µg/mL
- MIC (Staphylococcus aureus [14]): 2 µg/mL
- MIC (Staphylococcus aureus [15]): 0.5 µg/mL
- MIC (Staphylococcus aureus [16]): 4 µg/mL
- MIC (Staphylococcus aureus [17]): 0.5 µg/mL
- Activity (Staphylococcus aureus [18]): 100%
- MIC (Staphylococcus aureus [19]): 4 µg/mL
- MIC (Staphylococcus aureus [20]): 2 µg/mL
- MIC (Staphylococcus aureus [21]): 2 µg/mL
- MBC (Staphylococcus aureus [22]): 4 µg/mL
- MBC50 (Staphylococcus aureus [22]): 8 µg/mL
- MBC (Staphylococcus aureus [22]; Staphylococcus aureus, read-out: MBC): 5.94 µg/mL
- MBC50 (Staphylococcus aureus [23]): 0.5 µg/mL
- MBC90 (Staphylococcus aureus [23]): 1 µg/mL
- MBC (Staphylococcus aureus [23]; Staphylococcus aureus): 0.25 µg/mL
- MIC (Staphylococcus aureus [24]): 4 µg/mL
- MIC50 (Staphylococcus aureus [24]): 4 µg/mL
- MIC (Staphylococcus aureus [25]): 1 µg/mL
- MIC (Staphylococcus aureus [26]): 0.5 µg/mL
- MIC50 (Staphylococcus aureus [27]): 0.5 µg/mL
- MIC90 (Staphylococcus aureus [27]): 1 µg/mL
- MIC (Staphylococcus aureus [28]): 1 µg/mL
- MIC (Staphylococcus aureus [29]): 4 µg/mL
- MIC (Staphylococcus aureus [30]): 2 µg/mL
- MIC (Staphylococcus aureus [31]): 1 µg/mL
